Ten compounds from ChEMBL document CHEMBL1148438, “Discovery of a new family of inhibitors of human cytomegalovirus (HCMV) based upon lipophilic alkyl furano pyrimidine dideoxy nucleosides: action via a novel non-nucleosidic mechanism” (J Med Chem, 2004) can be followed below.

One assay deals with HEL. Nature of the assay: Effective concentration required to inhibit HCMV AD169 strain-induced cytopathicity in human embryonic lung (HEL) fibroblast cell cultures at day 7 of postinfection. It is filed as functional, cell-based. The settings on record: 168 h. In a few lines: (§1)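 Confluent HEL fibroblast monolayers were infected with 100 PFU of HCMV per well and adsorbed for 1-2 h. Residual virus was removed, and cells were kept in MEM with 2% inactivated FCS, 1% L-glutamine and 0.3% sodium bicarbonate plus varying compound concentrations. Cytopathicity was scored at day 7, and EC50 was the concentration reducing virus-induced CPE by 50% versus untreated control.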
(In general: Damage to the host cells serves as the signal in cytopathic effect assays.)
The term EC50 denotes the concentration needed to bring the measured effect to its halfway point. Read a low EC50 as greater potency. For the compound `CCCCCCCCCCCCCCc1cc2cn(C3CCC(CO)O3)c(=O)nc2o1` (stereo not drawn), the 50% effective concentration (EC50) is 25 µM.
On the same count and under the same terms, then `CCCCCCCCc1cc2cn(C3CCC(CO)O3)c(=O)nc2o1` (stereo not drawn), with 2.5 µM; and `CCCCCCc1cc2cn(C3CCC(CO)O3)c(=O)nc2o1` (stereo not drawn), with 32 µM; and `CCCCCCCCCCCc1cc2cn(C3CCC(CO)O3)c(=O)nc2o1` (stereo not drawn), with 1.4 µM.
As to `CCCCCCCCCc1cc2cn(C3CCC(CO)O3)c(=O)nc2o1` (stereo not drawn), the EC50 came to 1.2 µM.
On the same count and under the same terms, with `CCCCCCCCCCc1cc2cn(C3CCC(CO)O3)c(=O)nc2o1` (stereo not drawn) the figure was 2.6 µM.
On the same count and under the same terms, then `CCCCCCCCCCCCc1cc2cn(C3CCC(CO)O3)c(=O)nc2o1` (stereo not drawn), with 3.7 µM; and `O=C(O)P(=O)(O)O` [FOSCARNET], with 53 µM.
`Nc1nc2c(ncn2COC(CO)CO)c(=O)[nH]1` [GANCICLOVIR] had an EC50 of 2.7 µM.

The test system of another assay is HEL. Nature of the assay: Effective concentration required to inhibit HCMV Davis strain-induced cytopathicity in human embryonic lung (HEL) fibroblast cell cultures at day 7 of postinfection. In kind it is functional, cell-based. The conditions noted are these: 168 h. The method in brief:
as §1
In turn, `CCCCCCCCCCCCCCc1cc2cn(C3CCC(CO)O3)c(=O)nc2o1` (stereo not drawn) showed an EC50 of 40 µM.
Compound `CCCCCCCCc1cc2cn(C3CCC(CO)O3)c(=O)nc2o1` (stereo not drawn) had an EC50 of 3 µM.
The compound `CCCCCCc1cc2cn(C3CCC(CO)O3)c(=O)nc2o1` (stereo not drawn) displayed an EC50 of more than 50 µM.
Consider `CCCCCCCCCCCc1cc2cn(C3CCC(CO)O3)c(=O)nc2o1` (stereo not drawn), for which a half-maximal effect (EC50) was put at 1.2 µM.
On the same count and under the same terms, with `CCCCCCCCCc1cc2cn(C3CCC(CO)O3)c(=O)nc2o1` (stereo not drawn) the figure was 1.3 µM; with `CCCCCCCCCCc1cc2cn(C3CCC(CO)O3)c(=O)nc2o1` (stereo not drawn), 3.2 µM.
For `CCCCCCCCCCCCc1cc2cn(C3CCC(CO)O3)c(=O)nc2o1` (stereo not drawn), the EC50 stood at 5 µM.
For the compound `O=C(O)P(=O)(O)O` [FOSCARNET], a half-maximal effect (EC50) was put at 62 µM.
Still for that read-out and setting: then `Nc1nc2c(ncn2COC(CO)CO)c(=O)[nH]1` [GANCICLOVIR], with 3.9 µM.

The test system of another assay is HEL. Nature of the assay: Cytostatic concentration required to inhibit HEL cell proliferation measured at day 4. In kind it is functional. The conditions noted are these: Homo sapiens, 96 h. The method in brief:
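Growing, subconfluent HEL cells were exposed to different compound concentrations, then trypsinized and counted with a Coulter counter. The 50% value was the concentration reducing cell number by 50% relative to untreated cells.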
Usually CC50 stands for the concentration at which the toxic effect on the cells reaches its halfway point. A low value points to harm at low concentration. In turn, `CCCCCCCCCCCCCCc1cc2cn(C3CCC(CO)O3)c(=O)nc2o1` (stereo not drawn) registered a CC50 of more than 200 µM.
In turn, `CCCCCCCCc1cc2cn(C3CCC(CO)O3)c(=O)nc2o1` (stereo not drawn) displayed a CC50 of 112 µM.
Take `CCCCCCc1cc2cn(C3CCC(CO)O3)c(=O)nc2o1` (stereo not drawn): the CC50 came to 143 µM.
Turning to `CCCCCCCCCCCc1cc2cn(C3CCC(CO)O3)c(=O)nc2o1` (stereo not drawn), the CC50 was more than 200 µM.
`CCCCCCCCCc1cc2cn(C3CCC(CO)O3)c(=O)nc2o1` (stereo not drawn) yielded a half-maximal cytotoxic concentration (CC50) of more than 200 µM.
Same read-out and setting: with `CCCCCCCCCCc1cc2cn(C3CCC(CO)O3)c(=O)nc2o1` (stereo not drawn) the figure was more than 200 µM; with `CCCCCCCCCCCCc1cc2cn(C3CCC(CO)O3)c(=O)nc2o1` (stereo not drawn), more than 200 µM.
In turn, `Nc1ccn(C[C@@H](CO)OCP(=O)(O)O)c(=O)n1` [CIDOFOVIR] yielded a CC50 of 158 µM.
The same measure, in the same setting: with `O=C(O)P(=O)(O)O` [FOSCARNET] the figure was 500 µM; with `Nc1nc2c(ncn2COC(CO)CO)c(=O)[nH]1` [GANCICLOVIR], more than 150 µM.

Another assay has as its system HEL. Nature of the assay: Minimal cytotoxic concentration required to cause a microscopically visible alteration of HEL cell morphology as measured at day 7 postinfection. It is filed as functional. The conditions noted are these: Homo sapiens, 168 h. In a few lines: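 MCC was assessed within the antiviral assay on confluent HEL monolayers exposed to varying compound concentrations. It was taken at day 7 as the lowest concentration giving microscopically visible cytotoxicity (altered morphology).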
Regarding `CCCCCCCCCCCCCCc1cc2cn(C3CCC(CO)O3)c(=O)nc2o1` (stereo not drawn), the MCC amounted to 200 µM.
The compound `CCCCCCCCc1cc2cn(C3CCC(CO)O3)c(=O)nc2o1` (stereo not drawn) yielded an MCC of 20 µM.
For the compound `CCCCCCc1cc2cn(C3CCC(CO)O3)c(=O)nc2o1` (stereo not drawn), the MCC worked out at 200 µM.
Turning to `CCCCCCCCCCCc1cc2cn(C3CCC(CO)O3)c(=O)nc2o1` (stereo not drawn), the MCC worked out at 50 µM.
Compound `CCCCCCCCCc1cc2cn(C3CCC(CO)O3)c(=O)nc2o1` (stereo not drawn) registered an MCC of 58 µM.
Still for that read-out and setting: then `CCCCCCCCCCc1cc2cn(C3CCC(CO)O3)c(=O)nc2o1` (stereo not drawn), with more than 20 µM.
In turn, `CCCCCCCCCCCCc1cc2cn(C3CCC(CO)O3)c(=O)nc2o1` (stereo not drawn) came in with an MCC of 200 µM.
For the compound `Nc1ccn(C[C@@H](CO)OCP(=O)(O)O)c(=O)n1` [CIDOFOVIR], the MCC is more than 150 µM.
Consider `O=C(O)P(=O)(O)O` [FOSCARNET], for which the MCC is more than 400 µM.
Compound `Nc1nc2c(ncn2COC(CO)CO)c(=O)[nH]1` [GANCICLOVIR] registered an MCC of more than 150 µM.
